M5 antag – antagonists of human muscarinic M5 receptor (CHRM5); inhibition, % at 3 µM; 0.59% of 360,000 active; AID 624040; P08912; CHO-hM5 cells, Fluo-8 calcium fluorescence, ACh EC80;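 active = inhibition above a per-plate cutoff, the mean of that plate's test compounds plus 3 SD, cut at about 27% in these data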;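 note: 0% = acetylcholine EC80 with DMSO and 100% = DMSO without agonist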
Target sequence (P08912 whole entry, looked up): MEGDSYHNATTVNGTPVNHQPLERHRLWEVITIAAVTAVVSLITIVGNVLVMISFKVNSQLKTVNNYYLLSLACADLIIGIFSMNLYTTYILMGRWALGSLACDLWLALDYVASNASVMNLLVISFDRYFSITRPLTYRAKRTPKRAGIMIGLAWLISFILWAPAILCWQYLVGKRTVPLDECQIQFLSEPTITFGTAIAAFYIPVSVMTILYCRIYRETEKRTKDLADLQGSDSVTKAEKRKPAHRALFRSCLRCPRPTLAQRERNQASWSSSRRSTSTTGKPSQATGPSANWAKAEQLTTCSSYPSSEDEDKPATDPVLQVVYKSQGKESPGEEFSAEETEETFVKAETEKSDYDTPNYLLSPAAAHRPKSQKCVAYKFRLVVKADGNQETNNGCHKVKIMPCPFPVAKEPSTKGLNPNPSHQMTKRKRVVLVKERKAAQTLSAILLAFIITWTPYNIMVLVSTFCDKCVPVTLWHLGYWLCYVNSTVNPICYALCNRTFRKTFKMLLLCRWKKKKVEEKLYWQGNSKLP
M4 ag – CHRM4 agonism in calcium assay; activation, % at 3 µM; AID 624127; 0.14% of 360,000 active; P08173; CHO-K1 hM4/Gqi5, Fluo-8 calcium fluorescence; vehicle 0%, full acetylcholine response 100%;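 active = activation above the run mean over all test wells plus 3 SD, cut at about 32% in these data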;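 note: peak over basal fluorescence ratio per well then scaled between controls; 0% = DMSO wells and 100% = acetylcholine at EC100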
M4 antag – CHRM4 antagonism in calcium assay. P08173. CHO-hM4 cells, ACh EC80, Fluo-8 calcium fluorescence. inhibition, % at 3 µM. 0.73% of 360,000 active. AID 624125;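 active = inhibition above its plate's cutoff, the mean inhibition of sample wells plus 3 SD, cut at about 27% in these data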;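 note: 0% = acetylcholine EC80 with DMSO and 100% = DMSO without agonist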
CHRM4 PAM – potentiates acetylcholine response at human M4 receptor; P08173; CHO-K1 hM4/Gqi5, Fluo-8 calcium fluorescence, ACh EC20; 0% = ACh EC20, 100% = maximal ACh; activation, % at 3 µM; 0.4% of 360,000 active; AID 624126;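 active = activation above its plate's cutoff, the mean activation of sample wells plus 3 SD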
M5 PAM – potentiates acetylcholine response at human M5 receptor | P08912 | CHO-K1 hM5, Fluo-8 calcium, ACh EC20 PAM; 0% = ACh EC20, 100% = ACh EC100 | activation, % at 3 µM | 0.3% of 360,000 active;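 active = activation above the run cutoff, the mean activation of all test compounds plus 3 SD, cut at about 18% in these data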
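Test system: CHO-K1 hM5 cells / Doses: single-point, 3 µM nominal / Times: Post-acetylcholine fluorescence recording 140 s / Technique: Fluo-8 calcium fluorescence / Measure: Max/basal fluorescence ratio as % of EC20–EC100 ACh window / Benchmarks: low control EC20 acetylcholine (0%), high control EC100 acetylcholine (100%) / Replicates: one well per compound, no replicates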
M5 ag – CHRM5 agonism in calcium assay; P08912; CHO-K1 hM5 cells, Fluo-8 calcium fluorescence; 0% DMSO wells, 100% maximal acetylcholine response; activation, % at 3 µM; 0.19% of 360,000 active; AID 624037;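 active = activation above the run's mean over test compounds plus 3 SD, cut at about 23% in these data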;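 note: signal is peak over basal fluorescence ratio across the kinetic read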
* marks the source's active call; other numbers are inactive results. The list is not random: actives were taken first. Their share in the collection is about 1.9%.

SMILES | M5 antag | M4 ag | M4 antag | CHRM4 PAM | M5 PAM | M5 ag
CC12CCC3C(CCCC4CC(=O)CCC43C)C1CCC2O (stereo not given) | 11 | 5 | -6 | -1 | -11 | -2
CCOC(=O)[C@]12Cc3ccc(C)cc3[C@H]1N(C1CCCCC1)C(=O)c1cc(OC)ccc12 | 4 | -2 | 21 | 5 | 16 | 18
CCn1ccnc1CN1CCCC(C(=O)c2cccc(C(F)(F)F)c2)C1 (stereo not given) | 1 | 3 | 47* | -20 | -11 | -9
CN1C2CCC1CC(OC(c1ccccc1)c1ccccc1N)C2 (stereo not given) | 99* | 0 | 100* | -19 | -19 | -1
O=[N+]([O-])/C=C/c1c(Cl)cccc1Cl | 29* | 16 | 18 | -9 | -24 | -3
Oc1c(Cl)cccc1Cc1cc(Cl)cc(Cl)c1O | 30* | 10 | 10 | -3 | -24 | 4
O=C1NC(=O)N(Cc2ccc(F)cc2)C(=O)/C1=C\c1ccoc1 | 12 | 7 | -10 | 0 | -13 | 25*
COC(=O)C1=C(c2cccc(OCc3ccccc3)c2)C[C@@H]2CC[C@H]1N2C(=O)NCc1ccccc1OC | 6 | 3 | -16 | 5 | -6 | -7
Cc1ccc(-c2cc(-c3ccc(C)cc3)[n+](-c3ccc(C(=O)O)cc3)c(-c3ccc(C)cc3)c2)cc1 | 7 | 0 | -11 | 3 | 7 | -2
C#CC[N+]1(C)[C@@H]2CC[C@H]1CC(OC(=O)C(CO)c1ccccc1)C2 (stereo not given in full) | 98* | 1 | 99* | -19 | -21 | -9
C[N+]1(C)[C@@H]2CC[C@H]1CC(OC(=O)C(c1ccccc1)c1ccccc1)C2 (stereo not given in full) | 99* | 16 | 99* | -18 | -17 | -3
OC12Oc3ccccc3C=C1N1CCC2CC1 (stereo not given) | -1 | 0 | -3 | -10 | -8 | -10
Cc1ccc(-c2nc3ccccc3c(=O)n2-c2cccc(O)c2)cc1 | 1 | 3 | -4 | 2 | -4 | -3
OC(CN1CCOCC1)c1csc2ccccc12 (stereo not given) | -9 | 0 | -3 | -8 | 8 | 3
Cc1nn(Cc2ccc(Cl)cc2Cl)c(Cl)c1C(=O)Nc1ccc(OC(F)F)cc1 | -1 | 1 | -2 | 6 | 1 | -2
CN1[C@@H]2CC[C@H]1CC(OC(=O)C1C=Nc3ccccc31)C2 (stereo not given in full) | 4 | 2 | 9 | -12 | -6 | -1
CC(C)CN(CC(C)C)C(=O)C1C2c3ccccc3C(c3ccccc32)C1C(=O)O (stereo not given) | 5 | 1 | -2 | 5 | -3 | 1
CCOC(=O)c1c(C)[nH]c(C(=O)C(C)N2CCCC2)c1C (stereo not given) | -12 | 1 | -5 | -6 | -10 | -8
C[C@]12CCC(=O)C[C@@H]1CC[C@@H]1[C@@H]2CC[C@]2(C)[C@@H](O)CC[C@@H]12 | 3 | 3 | -11 | 3 | -5 | 3
Cc1ccc(-c2cc(-c3ccccc3)cc(-c3ccccc3)[n+]2-c2ccc(C(=O)O)cc2)cc1 | 4 | 2 | 17 | 25* | -1 | 1
CSCCC(c1nnnn1Cc1ccccc1)N1CCC2(CC1)C(=O)NCN2c1ccccc1 (stereo not given) | -1 | 25 | 2 | -14 | 0 | 44*
CN1C2CCC1CC(OC(=O)c1cccc(O)c1)C2 (stereo not given) | 20 | 0 | 7 | -10 | -23 | -6
CN1CCN(CCOC2c3ccccc3CSc3ccc(Cl)cc32)CC1 (stereo not given) | 54* | 11 | 83* | -43 | -17 | -2
O=C(CF)NC(NC(=S)Nc1ccccc1O)C(Cl)(Cl)Cl (stereo not given) | 6 | 1 | -12 | 20* | 4 | 0
Cc1ccc2nsnc2c1-n1c(C)nc2ccccc2c1=O | -7 | 1 | 14 | 30* | 10 | 3
SMILES | M5 antag | M4 ag | M4 antag | CHRM4 PAM | M5 PAM | M5 ag
CC(=O)OC[C@]12CCC(C)=C[C@H]1O[C@@H]1[C@H](O)[C@@H](OC(C)=O)[C@@]2(C)[C@]12CO2 | -3 | 1 | -17 | 4 | 1 | 2
C(#CCN1CCCCC1)CN1CCCCC1 | 1 | 1 | 2 | -4 | -6 | 1
C=CCn1c(O)c(C(CC)=Nc2ccccc2NC(C)=O)c(=O)[nH]c1=O | -7 | 1 | 12 | 28* | 2 | -1
O=C(NC1CN2CCC1CC2)c1cccc(Cl)c1 (stereo not given) | 3 | 0 | 0 | -3 | 2 | -9
CCOC(=O)[C@@]1(C#N)[C@@H]2C=CC(C(N)=O)=CN2[C@@H](C(N)=O)[C@@H]1c1cccc(Cl)c1 | -13 | 2 | -15 | 3 | 31* | -4
CCN(CC)C(=O)c1ccc(NC(=O)c2cn(-c3ccccc3)nc2-c2ccc(OC)cc2)cc1 | 28* | 8 | 0 | -5 | -10 | -3
O=C(Nc1cccc(C(F)(F)F)c1)OC1CN2CCC1CC2 (stereo not given) | 70* | 3 | 43* | -16 | -18 | -6
CCC[N+]12CCC(CC1)C(=C(c1ccccc1)c1ccccc1)C2 | 94* | 1 | 57* | -16 | -20 | -10
O=[N+]([O-])c1cc(Cl)c(O)c(-[n+]2c(-c3ccccc3)cc(-c3ccccc3)cc2-c2ccccc2)c1 | -2 | 1 | 1 | -2 | -1 | 1
CCN(CC)c1ccc(/C=C2\C(=O)NC(=S)N(C)C2=O)o1 | 13 | 12 | 8 | -9 | -8 | 37*
O=c1[nH]c2ccccc2n1C1CCN(C(c2nnnn2C2CCCCC2)C2CC2)CC1 (stereo not given) | 10 | 27 | 13 | 0 | -12 | 15
COc1ccc(Br)cc1CN1CCN(CCO)CC1 | -2 | 1 | 5 | 8 | 5 | -4
C[C@H]1CC[C@@]2(C)[C@@H](CC[C@@H]3[C@@H]2CC[C@]2(C)[C@@H](O)CC[C@@H]32)C1 | 4 | 2 | -8 | 6 | 2 | -1
Nc1ccccc1C(=O)OCc1ccc([N+](=O)[O-])cc1 | 14 | 0 | 1 | -2 | -10 | -3
CC(C)CC1C(C#N)=C(N)Oc2c1c(=O)oc1ccccc21 (stereo not given) | 1 | 1 | -11 | -4 | -4 | 0
COc1cc(/C=C(/C)[N+](=O)[O-])ccc1OCc1ccccc1Cl | 27* | 1 | 29* | -11 | 2 | -2
O=[N+]([O-])c1ccc(NCCCN2CCOCC2)nc1 | 17 | 1 | 1 | -4 | -7 | -7
C(#CCN1CCCCC1)COCc1ccccc1 | 6 | 1 | -2 | -1 | 9 | -14
O=C(C1CCN(S(=O)(=O)c2ccccc2)CC1)N1CCC2(CC1)OCCO2 | -4 | 1 | -3 | 4 | 1 | -3
CCCC[n+]1cc(/N=C(\[O-])OC)on1 | -2 | 1 | 4 | 1 | 36* | -2

Compound activity (PubChem)
